# In ChEMBL document CHEMBL1127506, “Novel ligands specific for mitochondrial benzodiazepine receptors: 6-arylpyrrolo[2,1-d][1,5]benzothiazepine derivatives. Synthesis, structure-activity relationships, and molecular modeling studies” (J Med Chem, 1994):
# Target: T1, Translocator protein (Rattus norvegicus, UniProt P16257)
# Assay: Displacement of [3H]-PK 11195 from peripheral (mitochondrial) benzodiazepine receptor (inactive); call rule not given here
# Method in brief: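 Male CD rat cortex (about 150 g) homogenized in ice-cold 50 mM PBS, pH 7.4, spun at 50000g for 10 min, and washed three times. 10 mg original wet tissue incubated with 1 nM [3H]PK 11195 and 8–12 drug concentrations (highest 10^-5 M) for 120 min at 4 °C. Nonspecific binding with 1 μM PK 11195. GF/B filtration, scintillation counting, triplicate points, IC50 by nonlinear curve fitting.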
# T1 sequence (P16257 whole entry, looked up): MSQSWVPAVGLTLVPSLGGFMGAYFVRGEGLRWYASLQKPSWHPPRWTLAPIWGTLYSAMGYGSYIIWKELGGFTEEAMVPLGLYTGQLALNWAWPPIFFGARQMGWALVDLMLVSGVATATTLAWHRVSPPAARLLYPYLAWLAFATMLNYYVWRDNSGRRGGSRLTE
row,Compound,IC50
1,COc1ccc(C2=C(OC(=O)c3cccnc3)c3cccn3-c3ccccc3S2)cc1,Not Active
2,COc1ccc(C2=C(OC(=O)c3ccncc3)c3cccn3-c3ccccc3S2)cc1,Not Active
3,O=C1c2cccn2-c2ccccc2S(=O)(=O)C1c1ccccc1 (centres undefined),Not Active
4,COc1ccc(C2=C(OC(=O)c3c(OC)cc(OC)cc3OC)c3cccn3-c3cc(C(F)(F)F)ccc3S2)cc1,Not Active
5,COc1ccc(C2=C(OC(=O)c3c(OC)cc(OC)cc3OC)c3cccn3-c3ccccc3S2)cc1,Not Active
6,COc1ccc(C2=C(OC(=O)c3c(OC)cc(OC)cc3OC)c3cccn3-c3cc(Cl)ccc3S2)cc1,Not Active
7,COc1ccc([C@H]2Sc3ccccc3-n3cccc3[C@H]2OC(C)=O)cc1,Not Active

# Target: T1, Translocator protein
# Assay: Displacement of [3H]-PK 11195 from peripheral (mitochondrial) benzodiazepine receptor
row,Compound,IC50
1,CC(=O)OC1=C(c2ccccc2)[S+]([O-])c2ccccc2-n2cccc21 (centres undefined),690 nM
2,CCCCC(=O)OC1=C(c2ccccc2)Sc2ccccc2-n2cccc21,48 nM
3,CC(=O)OC1=C(c2ccccc2)Sc2ccc(Cl)cc2-n2cccc21,560 nM
4,CCC(=O)OC1=C(c2ccc(OC)cc2)Sc2ccc(C(F)(F)F)cc2-n2cccc21,2950 nM
5,CCC(=O)OC1=C(c2ccccc2)Sc2ccccc2-n2cccc21,67 nM
6,COc1ccc(C2Sc3ccc(C(F)(F)F)cc3-n3cccc3C2=O)cc1 (centres undefined),6210 nM
7,CCCC(=O)OC1=C(c2ccccc2)Sc2ccccc2-n2cccc21,22 nM
8,O=C1CSc2ccccc2-n2cccc21,> 14000 nM
9,CC(=O)OC1=C(c2ccccc2)Sc2ccccc2-n2cccc21,20 nM
10,COc1ccc(C2=C(OC(C)=O)c3cccn3-c3cc(C(F)(F)F)ccc3S2)cc1,4530 nM
11,O=C1c2cccn2-c2ccccc2[S+]([O-])C1c1ccccc1 (centres undefined),14700 nM
12,COc1ccc(C2=C(OC(C)=O)c3cccn3-c3ccccc3[S+]2[O-])cc1 (centres undefined),2090 nM
13,CCC(=O)OC1=C(c2ccc(OC)cc2)Sc2ccccc2-n2cccc21,30 nM
14,COc1ccc(C2=C(OC(C)=O)c3cccn3-c3cc(OC)ccc3S2)cc1,1810 nM
15,CCCC(=O)OC1=C(c2ccc(OC)cc2)[S+]([O-])c2ccccc2-n2cccc21 (centres undefined),270 nM
16,CCCC(=O)OC1=C(c2ccc(OC)cc2)Sc2ccccc2-n2cccc21,28 nM
17,CC(=O)OC1=C(c2ccccc2)Sc2c(Cl)cccc2-n2cccc21,8 nM
18,COc1ccc(C2=C(OC(C)=O)c3cccn3-c3cc(Cl)ccc3S2)cc1,650 nM
19,COc1ccc(C2=C(OS(C)(=O)=O)c3cccn3-c3ccccc3S2)cc1,95 nM

row,Compound,IC50
1,COc1ccc(C2=C(OC(C)=O)c3cccn3-c3ccccc3S2)cc1,34 nM
2,CC(=O)OC1=C(c2ccccc2)Sc2cc(Cl)ccc2-n2cccc21,230 nM
3,COc1ccc(C2Sc3ccccc3-n3cccc3C2=O)cc1 (centres undefined),2090 nM
4,CCC(=O)OC1=C(c2ccc(OC)cc2)Sc2ccc(Cl)cc2-n2cccc21,490 nM
5,COc1ccc(C2=C(OC(C)=O)c3cccn3-c3ccccc3S2(=O)=O)cc1,640 nM
6,COc1ccc(C2=C(OC(=O)N(C)C)c3cccn3-c3ccccc3S2)cc1,9 nM
7,COc1ccc(C2=C(OC(C)=O)c3cccn3-c3ccc(Cl)cc3S2)cc1,240 nM
8,COc1ccc(C2=C(OC(=O)N(C)C)c3cccn3-c3cc(Cl)ccc3S2)cc1,170 nM
9,CCC(=O)OC1=C(c2ccccc2)Sc2ccc(Cl)cc2-n2cccc21,820 nM
10,CS(=O)(=O)OC1=C(c2ccccc2)Sc2ccccc2-n2cccc21,60 nM
11,CN(C)C(=O)OC1=C(c2ccccc2)Sc2ccccc2-n2cccc21,9 nM
12,O=C1c2cccn2-c2ccccc2SC1c1ccccc1 (centres undefined),1220 nM
13,COc1ccc(C2=C(OC(C)=O)c3cccn3-c3cccc(Cl)c3S2)cc1,20 nM
14,COc1ccc(C2Sc3ccc(Cl)cc3-n3cccc3C2=O)cc1 (centres undefined),1410 nM
15,COc1ccc(C2=C(OC(=O)N(C)C)c3cccn3-c3cc(C(F)(F)F)ccc3S2)cc1,290 nM
16,CC(=O)OC1=C(c2ccccc2)S(=O)(=O)c2ccccc2-n2cccc21,1140 nM
17,CCCCCC(=O)OC1=C(c2ccccc2)Sc2ccccc2-n2cccc21,23 nM
18,COc1ccc(C2C(=O)c3cccn3-c3ccccc3[S+]2[O-])cc1 (centres undefined),23000 nM
